These results are taken from article PMC5692558 (Proceedings of the National Academy of Sciences of the …, 2017).

Entries after “also recorded” stand apart in the source; their conditions may differ.

One assay deals with STAC3 W284S. Kind of assay: ITC, II–III loop with STAC3 W284S. The note with it: 25 °C, pH 7.4, NAM mutant W284S. The format is binding, human. In general terms: In ITC the heat of successive injections is recorded.
In another assay the test system is human CaV1.2. The assay can be described thus: CaV1.2 inactivation. The assay is classed as cell-based. The conditions noted are these: Xenopus oocytes, two-electrode voltage clamp, Ba^2+ or Ca^2+ solution. The method in brief:
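Human CaV1.2 α1c (splice variant a1c77) cRNA (8.2–10.9 ng) was co-injected with rabbit β1 (11.7–15.5 ng), with optional rabbit α2δ (11.7 ng) and human STAC3 isoform a (9.8–13.0 ng). Oocytes were held at 18 °C in OR3 (pH 7.6) and recorded 3–4 d later. BAPTA was pre-injected; perfusate was 40 mM Ba2+ or Ca2+, pH 7.4. P/4 leak subtraction; two-tailed unpaired t test.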

Assay [1] concerns the target T1, STAC3 tandem SH3 domains (residues 245–364) (human, UniProt Q96MF2-1 245-364).
T1 sequence (looked up): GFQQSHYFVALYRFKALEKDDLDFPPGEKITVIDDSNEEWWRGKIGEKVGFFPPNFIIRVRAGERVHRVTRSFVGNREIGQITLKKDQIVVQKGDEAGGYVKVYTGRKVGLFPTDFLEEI
Kind of assay: ITC.

Assay [2] deals with T2, STAC2 tandem SH3 domains with Gln-306 mutated to Leu (human, UniProt Q6ZMT1 296-411, Gln-306 to Leu).
T2 sequence (looked up): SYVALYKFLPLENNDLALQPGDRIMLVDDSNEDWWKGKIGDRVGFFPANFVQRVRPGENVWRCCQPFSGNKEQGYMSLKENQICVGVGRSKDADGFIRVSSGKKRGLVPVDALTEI
Kind of assay: ITC.

The subject of the next assay is stac^−/− myotubes. The conditions noted are these: ref [16], cited from earlier work.
The subject of assay [3] is skeletal muscle CaV1.1 complex. The note with it: STAC3 W284S; ref [18]; listed as NAM mutation; cited from earlier work.
Assay [4] deals with T3, STAC1 tandem SH3 domains (residues 288–402) (human, UniProt Q99469 288-402).
T3 sequence (looked up): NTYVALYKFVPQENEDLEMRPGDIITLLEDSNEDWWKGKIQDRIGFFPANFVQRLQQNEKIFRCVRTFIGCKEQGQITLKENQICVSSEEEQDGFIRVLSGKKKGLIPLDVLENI
Kind of assay: ITC.

For assay [5], the target named is T4, STAC2 tandem SH3 domains (residues 296–411) (human, UniProt Q6ZMT1 296-411).
T4 sequence (looked up): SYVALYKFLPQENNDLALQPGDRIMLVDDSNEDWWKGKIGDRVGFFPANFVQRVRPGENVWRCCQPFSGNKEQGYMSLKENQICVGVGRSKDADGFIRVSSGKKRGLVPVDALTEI
Kind of assay: ITC.

In a further assay the test system is CaV1.2. The note with it: ref [15]; cited from earlier work.

As to “CaV1.1 728–775: fragment 728–775 of the CaV1.1 II–III loop (core II–III loop) (NVNEVKDPYPSADFPGDDEEDEPEIPLSPRPRPLAELQLKEKAVPIPE; left off: His6, end not stated, cleaved | maltose-binding protein, end not stated, cleaved)”, the figures for the “interaction detected by ITC” value in the assay with STAC3 W284S and with STAC3 W284S (listed as II–III loop peptide) were “no longer able to detect an interaction” and “decreases the affinity to levels below detection”, respectively.

On to “IPRAAA: mutation at the binding interface tested for CaV1.2 inactivation (NVNEVKDPYPSADFPGDDEEDEPEAALSPAPRPLAELQLKEKAVPIPE; left off: His6, end not stated, cleaved | maltose-binding protein, end not stated, cleaved)”, for which, in the assay with human CaV1.2, the “effect on slowing of CaV1.2 inactivation induced by STAC3” value (shortened to “effect on slowing”) is given as “neither mutations at the binding interface (W284S or IPRAAA) nor an outright deletion of both SH3 domains affected the slowing of inactivation”.

A word on the Kd: it is a measure of binding affinity in units of concentration. High values mean weaker binding, low ones tighter binding. Molecule EDEPEIPLSPRPRP (peptide, UniProt Q13698 747-760, looked up) [CaV1.1 747–760 (minimal peptide)] displayed a Kd in [1] of 10.6 µM. The “fold lower affinity than wild type” value in assay [2] is around 2 fold.

B1: W284S: STAC3 disease mutation linked to Native American myopathy (protein)
chain: MTEKEVLESPKPSFPAETRQSGLQRLKQLLRKGSTGTKEMELPPEPQANGEAVGAGGGPIYYIYEEEEEEEEEEEEPPPEPPKLVNDKPHKFKDHFFKKPKFCDVCARMIVLNNKFGLRCKNCKTNIHEHCQSYVEMQRCFGKIPPGFHRAYSSPLYSNQQYACVKDLSAANRNDPVFETLRTGVIMANKERKKGQADKKNPVAAMMEEEPESARPEEGKPQDGNPEGDKKAEKKTPDDKHKQPGFQQSHYFVALYRFKALEKDDLDFPPGEKITVIDDSNEESWRGKIGEKVGFFPPNFIIRVRAGERVHRVTRSFVGNREIGQITLKKDQIVVQKGDEAGGYVKVYTGRKVGLFPTDFLEEI
modifications: left off: His6, end not stated, cleaved | maltose-binding protein, end not stated, cleaved
B1: the “effect on slowing” value in the assay with human CaV1.2 is recorded as “neither mutations at the binding interface (W284S or IPRAAA) nor an outright deletion of both SH3 domains affected the slowing of inactivation”. Further, in the assay on stac^−/− myotubes (STAC3 W284S (NAM mutation)), the “effect on EC coupling” value was “diminished EC coupling; also recorded: large reduction in EC coupling”. Besides, in the assay with stac^−/− myotubes (reconstituted stac^−/− myotubes, [17]), the “effect on depolarization-induced calcium release” value is reported as “drastic reduction in depolarization-induced calcium release”. Moreover, the “recruitment of STAC3 into the skeletal muscle CaV1.1 complex / interaction with CaV1.1” value in assay [3] is “did not appear to abolish the interaction between CaV1.1 and STAC3”.

With NVNEVKDPYPSADFPGDDEEDEPEIPLSPRPRPLAELQLKEKAVPIPE (domain or fragment, human, UniProt Q13698 728-775, looked up) [CaV1.1 728–775 (core II–III loop)], the “fold higher affinity than STAC2” value in assay [1] is around 2.2 fold; in assay [4] it was around 2.4 fold. Also, binding in [5] was put at a Kd of 1850 nM.

B2: deletion of both SH3 domains: truncated STAC3 missing both SH3 domain (1–244) (protein, UniProt Q96MF2 1-244, looked up, fragment)
chain: MTEKEVLESPKPSFPAETRQSGLQRLKQLLRKGSTGTKEMELPPEPQANGEAVGAGGGPIYYIYEEEEEEEEEEEEPPPEPPKLVNDKPHKFKDHFFKKPKFCDVCARMIVLNNKFGLRCKNCKTNIHEHCQSYVEMQRCFGKIPPGFHRAYSSPLYSNQQYACVKDLSAANRNDPVFETLRTGVIMANKERKKGQADKKNPVAAMMEEEPESARPEEGKPQDGNPEGDKKAEKKTPDDKHKQP
Consider B2, for which the “effect on slowing” value in the assay on human CaV1.2 was “neither mutations at the binding interface (W284S or IPRAAA) nor an outright deletion of both SH3 domains affected the slowing of inactivation; also recorded: still resulted in slower inactivation”.

B3: STAC3: human STAC3 isoform a (NP_659501.1) (protein)
chain: GFQQSHYFVALYRFKALEKDDLDFPPGEKITVIDDSNEEWWRGKIGEKVGFFPPNFIIRVRAGERVHRVTRSFVGNREIGQITLKKDQIVVQKGDEAGGYVKVYTGRKVGLFPTDFLEEI
modifications: left off: His6, end not stated, cleaved | maltose-binding protein, end not stated, cleaved
As for B3, the “effect on inactivation of CaV1.2” value with CaV1.2 is recorded as “dramatic reduction in the speed of inactivation”.
